# Several values for one entry are separate records, joined by “and”; a condition that tells them apart may be missing. Identical values can stand only once. Counter-ions that a name gives are not always drawn.
# Tests used:
# [1] = Tissue biodistribution and regional brain uptake in rats; format: in vivo, male Sprague-Dawley rats; conditions: for Blood uptake: i.v., mean ± SD
# human VAChT = molecular target: T1, human VAChT (Homo sapiens, UniProt Q16572); test: VAChT binding, competition against [^3H]vesamicol; conditions: for Ki: VAChT (Ki [nM]), [^3H]vesamicol competition, mean ± SEM
# T1 sequence (Q16572 1-532): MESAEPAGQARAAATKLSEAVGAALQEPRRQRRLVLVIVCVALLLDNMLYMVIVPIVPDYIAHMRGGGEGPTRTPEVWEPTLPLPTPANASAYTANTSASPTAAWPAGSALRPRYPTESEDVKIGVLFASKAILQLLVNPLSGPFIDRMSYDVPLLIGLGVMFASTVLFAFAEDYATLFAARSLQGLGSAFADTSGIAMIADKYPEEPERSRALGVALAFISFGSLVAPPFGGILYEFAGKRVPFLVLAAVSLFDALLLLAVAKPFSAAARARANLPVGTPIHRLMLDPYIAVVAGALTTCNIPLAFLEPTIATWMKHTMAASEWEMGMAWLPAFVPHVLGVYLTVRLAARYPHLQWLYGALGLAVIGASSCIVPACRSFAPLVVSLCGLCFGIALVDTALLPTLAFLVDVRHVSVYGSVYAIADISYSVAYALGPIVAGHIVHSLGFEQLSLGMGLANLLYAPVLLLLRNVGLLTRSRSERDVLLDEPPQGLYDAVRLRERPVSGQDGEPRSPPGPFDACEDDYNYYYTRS
# [2] = Ex vivo autoradiography of rat brain; format: in vivo, male Sprague-Dawley rat; conditions: rat sacrificed 1 h p.i., 1 mm coronal sections
# Outline: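 A single mature male Sprague-Dawley rat received ∼500 μCi of the 18F-labelled test compound by tail-vein injection under isoflurane/oxygen anaesthesia. The rat recovered and was euthanised 1 h later. The brain was taken out quickly and set in a metal brain matrix with 1 mm slots. A 1.0 mm slice through the striatum was imaged by flatbed scanner and by electronic autoradiography.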
# [3] = 5 min p.i., rat brain dissection
molecule,measurement,setting,value
(+)-trans-2-Hydroxy-3-(4-(4-[^18F]fluorobenzoyl)piperidino)tetralin [(+)-[^18F]9e],Bone uptake,[1]; 5 min p.i.,0.187 ± 0.015 %ID/g
same,Brain uptake,[1]; 5 min p.i.,0.350 ± 0.040 %ID/g
same,Fat uptake,[1]; 5 min p.i.,0.052 ± 0.017 %ID/g
same,Heart uptake,[1]; 5 min p.i.,0.194 ± 0.006 %ID/g
same,Kidney uptake,[1]; 5 min p.i.,0.791 ± 0.123 %ID/g
same,Liver uptake,[1]; 5 min p.i.,1.849 ± 0.566 %ID/g
same,Lung uptake,[1]; 5 min p.i.,0.904 ± 0.161 %ID/g
same,Muscle uptake,[1]; 5 min p.i.,0.047 ± 0.010 %ID/g
same,Ratio Striatum: Cerebellum,[1]; 5 min p.i.,1.15 ± 0.04
same,Ratio Striatum: Cortex,[1]; 5 min p.i.,0.92 ± 0.02
same,Ratio Striatum: Hippocampus,[1]; 5 min p.i.,0.99 ± 0.04
same,Ratio Striatum: Total Brain,[1]; 5 min p.i.,1.02 ± 0.03
same,Blood uptake,"[1]; 5 min p.i., n=4 rats",0.136 ± 0.020 %ID/g
same,Ratio Striatum: Blood,"[1]; 5 min p.i., %ID/g striatum divided by %ID/g non-striatal tissue, n=4 rats",2.67 ± 0.57
same,Bone uptake,[1]; 30 min p.i.,0.277 ± 0.080 %ID/g
same,Brain uptake,[1]; 30 min p.i.,0.071 ± 0.012 %ID/g
same,Fat uptake,[1]; 30 min p.i.,0.108 ± 0.053 %ID/g
same,Heart uptake,[1]; 30 min p.i.,0.094 ± 0.013 %ID/g
same,Kidney uptake,[1]; 30 min p.i.,0.416 ± 0.048 %ID/g
same,Liver uptake,[1]; 30 min p.i.,1.239 ± 0.271 %ID/g
same,Lung uptake,[1]; 30 min p.i.,0.332 ± 0.073 %ID/g
same,Muscle uptake,[1]; 30 min p.i.,0.051 ± 0.010 %ID/g
same,Ratio Striatum: Blood,[1]; 30 min p.i.,0.95 ± 0.18
same,Ratio Striatum: Cerebellum,[1]; 30 min p.i.,1.3 ± 0.07
same,Ratio Striatum: Cortex,[1]; 30 min p.i.,1.08 ± 0.09
same,Ratio Striatum: Hippocampus,[1]; 30 min p.i.,0.93 ± 0.03
same,Ratio Striatum: Total Brain,[1]; 30 min p.i.,1.13 ± 0.04
same,Blood uptake,"[1]; 30 min p.i., n=4 rats",0.087 ± 0.016 %ID/g
same,Bone uptake,[1]; 1 h p.i.,0.399 ± 0.078 %ID/g
same,Brain uptake,[1]; 1 h p.i.,0.041 ± 0.002 %ID/g
same,Fat uptake,[1]; 1 h p.i.,0.154 ± 0.065 %ID/g
same,Heart uptake,[1]; 1 h p.i.,0.051 ± 0.005 %ID/g
same,Kidney uptake,[1]; 1 h p.i.,0.291 ± 0.032 %ID/g
same,Liver uptake,[1]; 1 h p.i.,0.814 ± 0.120 %ID/g
same,Lung uptake,[1]; 1 h p.i.,0.188 ± 0.035 %ID/g
same,Muscle uptake,[1]; 1 h p.i.,0.034 ± 0.008 %ID/g
same,Ratio Striatum: Blood,[1]; 1 h p.i.,0.9 ± 0.23
same,Ratio Striatum: Cerebellum,[1]; 1 h p.i.,1.17 ± 0.12
same,Ratio Striatum: Cortex,[1]; 1 h p.i.,0.95 ± 0.09
same,Ratio Striatum: Hippocampus,[1]; 1 h p.i.,0.98 ± 0.14
same,Ratio Striatum: Total Brain,[1]; 1 h p.i.,1.02 ± 0.09
same,Blood uptake,"[1]; 1 h p.i., n=4 rats",0.048 ± 0.007 %ID/g
same,Bone uptake,[1]; 2 h p.i.,0.532 ± 0.096 %ID/g
same,Brain uptake,[1]; 2 h p.i.,0.022 ± 0.004 %ID/g
same,Fat uptake,[1]; 2 h p.i.,0.150 ± 0.062 %ID/g
same,Heart uptake,[1]; 2 h p.i.,0.031 ± 0.006 %ID/g
same,Kidney uptake,[1]; 2 h p.i.,0.194 ± 0.027 %ID/g
same,Liver uptake,[1]; 2 h p.i.,0.692 ± 0.081 %ID/g
same,Lung uptake,[1]; 2 h p.i.,0.112 ± 0.023 %ID/g
same,Muscle uptake,[1]; 2 h p.i.,0.022 ± 0.005 %ID/g
same,Ratio Striatum: Blood,[1]; 2 h p.i.,0.87 ± 0.11
same,Ratio Striatum: Cerebellum,[1]; 2 h p.i.,1.14 ± 0.09
same,Ratio Striatum: Cortex,[1]; 2 h p.i.,0.91 ± 0.15
same,Ratio Striatum: Hippocampus,[1]; 2 h p.i.,0.99 ± 0.08
same,Ratio Striatum: Total Brain,[1]; 2 h p.i.,1.04 ± 0.06
same,Blood uptake,"[1]; 2 h p.i., n=4 rats",0.027 ± 0.002 %ID/g
"O=C(c1ccc(F)cc1)C1CCN([C@@H]2Cc3ccccc3C[C@H]2O)CC1 (single isomer, unassigned) [(+)-9e]",Ki,human VAChT,108 ± 15 nM
"Nc1ccc(C(=O)C2CCN([C@@H]3Cc4ccccc4C[C@H]3O)CC2)cc1 (racemic) [Compound 9c, (±)-trans-2-Hydroxy-3-(4-(4-aminobenzoyl)piperidino)tetralin]",IC50,human VAChT,1.68 ± 0.04 nM
"O=C(c1ccc(F)cc1)C1CCN([C@@H]2Cc3ccccc3C[C@H]2O)CC1 (relative stereo) [(±)9e, (±)-trans-2-Hydroxy-3-(4-(4-fluorobenzoyl)piperidino)tetralin]",IC50,human VAChT,2.7 ± 0.4 nM
same,Ki,human VAChT,2.7 ± 0.4 nM
"O=C(c1ccc(Br)cc1)C1CCN([C@@H]2Cc3ccccc3C[C@H]2O)CC1 (racemic) [Compound 9b, (±)-trans-2-Hydroxy-3-(4-(4-bromobenzoyl)piperidino)tetralin hydrochloride]",IC50,human VAChT,0.25 ± 0.02 nM
"O=C(c1ccccc1)C1CCN([C@@H]2Cc3ccccc3C[C@H]2O)CC1 (racemic) [Compound 9a, (±)-trans-2-Hydroxy-3-(4-benzoylpiperidino)tetralin hydrochloride]",IC50,human VAChT,4.3 ± 1 nM
"O=C(c1ccc([N+](=O)[O-])cc1)C1CCN([C@@H]2Cc3ccccc3C[C@H]2O)CC1 (racemic) [Compound 9d, (±)-trans-2-Hydroxy-3-(4-(4-nitrobenzoyl)piperidino)tetralin]",IC50,human VAChT,0.48 ± 0.03 nM
"O=C(c1ccc([18F])cc1)C1CCN([C@@H]2Cc3ccccc3C[C@H]2O)CC1 (racemic) [(±)-[^18F]9e, (±)-trans-2-Hydroxy-3-(4-(4-[^18F]fluorobenzoyl)piperidino)tetralin]",Bone uptake,[1]; 5 min p.i.,0.307 ± 0.011 %ID/g
same,Brain uptake,[1]; 5 min p.i.,0.606 ± 0.100 %ID/g
same,Fat uptake,[1]; 5 min p.i.,0.088 ± 0.026 %ID/g
same,Heart uptake,[1]; 5 min p.i.,0.328 ± 0.014 %ID/g
same,Liver uptake,[1]; 5 min p.i.,1.939 ± 0.382 %ID/g
same,Muscle uptake,[1]; 5 min p.i.,0.079 ± 0.015 %ID/g
same,Blood uptake,"[1]; 5 min p.i., n=4 rats",0.122 ± 0.023 %ID/g
same,Bone uptake,"[1]; 5 min p.i., listed as racemic [^18F]9e",0.31 %ID/g
same,Bone uptake,[1]; 30 min p.i.,0.445 ± 0.032 %ID/g
same,Brain uptake,[1]; 30 min p.i.,0.153 ± 0.044 %ID/g
same,Fat uptake,[1]; 30 min p.i.,0.177 ± 0.039 %ID/g
same,Heart uptake,[1]; 30 min p.i.,0.141 ± 0.005 %ID/g
same,Liver uptake,[1]; 30 min p.i.,1.504 ± 0.271 %ID/g
same,Lung uptake,[1]; 30 min p.i.,0.553 ± 0.056 %ID/g
same,Muscle uptake,[1]; 30 min p.i.,0.071 ± 0.006 %ID/g
same,Blood uptake,"[1]; 30 min p.i., n=4 rats",0.071 ± 0.009 %ID/g
same,Bone uptake,[1]; 1 h p.i.,0.623 ± 0.080 %ID/g
same,Brain uptake,[1]; 1 h p.i.,0.095 ± 0.012 %ID/g
same,Fat uptake,[1]; 1 h p.i.,0.196 ± 0.035 %ID/g
same,Heart uptake,[1]; 1 h p.i.,0.094 ± 0.008 %ID/g
same,Lung uptake,[1]; 1 h p.i.,0.346 ± 0.045 %ID/g
same,Muscle uptake,[1]; 1 h p.i.,0.076 ± 0.012 %ID/g
same,Blood uptake,"[1]; 1 h p.i., n=4 rats",0.043 ± 0.003 %ID/g
same,Bone uptake,[1]; 2 h p.i.,0.739 ± 0.044 %ID/g
same,Brain uptake,[1]; 2 h p.i.,0.059 ± 0.008 %ID/g
same,Fat uptake,[1]; 2 h p.i.,0.173 ± 0.042 %ID/g
same,Heart uptake,[1]; 2 h p.i.,0.056 ± 0.007 %ID/g
same,Kidney uptake,[1]; 2 h p.i.,0.853 ± 0.171 %ID/g
same,Liver uptake,[1]; 2 h p.i.,1.188 ± 0.158 %ID/g
same,Lung uptake,[1]; 2 h p.i.,0.223 ± 0.014 %ID/g
same,Muscle uptake,[1]; 2 h p.i.,0.047 ± 0.006 %ID/g
same,Blood uptake,"[1]; 2 h p.i., n=4 rats",0.027 ± 0.004 %ID/g
(-)-trans-2-Hydroxy-3-(4-(4-[^18F]fluorobenzoyl)piperidino)tetralin [(-)-[^18F]9e],Bone uptake,[1]; 5 min p.i.,0.334 ± 0.047 %ID/g
same,Brain uptake,[1]; 5 min p.i.,0.823 ± 0.091 %ID/g
same,Fat uptake,[1]; 5 min p.i.,0.132 ± 0.095 %ID/g
same,Heart uptake,[1]; 5 min p.i.,0.321 ± 0.027 %ID/g
same,Kidney uptake,[1]; 5 min p.i.,2.02 %ID/g and 2.018 ± 0.448 %ID/g
same,Muscle uptake,[1]; 5 min p.i.,0.091 ± 0.018 %ID/g
same,Blood uptake,"[1]; 5 min p.i., n=4 rats",0.073 ± 0.010 %ID/g
same,Initial uptake in cerebellum,[1]; [3],0.743 %ID/g
same,Initial uptake in cortex,[1]; [3],0.911 %ID/g
same,Initial uptake in hippocampus,[1]; [3],0.837 %ID/g
same,Initial uptake in striatum,[1]; [3],0.911 %ID/g
same,Bone uptake,[1]; 30 min p.i.,0.157 ± 0.004 %ID/g
same,Brain uptake,[1]; 30 min p.i.,0.226 ± 0.014 %ID/g
same,Fat uptake,[1]; 30 min p.i.,0.207 ± 0.018 %ID/g
same,Heart uptake,[1]; 30 min p.i.,0.109 ± 0.014 %ID/g
same,Kidney uptake,[1]; 30 min p.i.,1.896 ± 0.333 %ID/g
same,Lung uptake,[1]; 30 min p.i.,0.481 ± 0.088 %ID/g
same,Muscle uptake,[1]; 30 min p.i.,0.080 ± 0.008 %ID/g
same,Blood uptake,"[1]; 30 min p.i., n=4 rats",0.037 ± 0.002 %ID/g
same,Bone uptake,[1]; 1 h p.i.,0.148 ± 0.015 %ID/g
same,Brain uptake,[1]; 1 h p.i.,0.124 ± 0.013 %ID/g
same,Fat uptake,[1]; 1 h p.i.,0.241 ± 0.021 %ID/g
same,Heart uptake,[1]; 1 h p.i.,0.066 ± 0.008 %ID/g
same,Kidney uptake,[1]; 1 h p.i.,1.298 ± 0.372 %ID/g
same,Lung uptake,[1]; 1 h p.i.,0.327 ± 0.022 %ID/g
same,Muscle uptake,[1]; 1 h p.i.,0.056 ± 0.010 %ID/g
same,Blood uptake,"[1]; 1 h p.i., n=4 rats",0.029 ± 0.005 %ID/g
same,Bone uptake,[1]; 2 h p.i.,0.138 ± 0.006 %ID/g
same,Brain uptake,[1]; 2 h p.i.,0.095 ± 0.016 %ID/g
same,Fat uptake,[1]; 2 h p.i.,0.249 ± 0.036 %ID/g
same,Heart uptake,[1]; 2 h p.i.,0.047 ± 0.009 %ID/g
same,Kidney uptake,[1]; 2 h p.i.,1.339 ± 0.160 %ID/g
same,Lung uptake,[1]; 2 h p.i.,0.199 ± 0.032 %ID/g
same,Muscle uptake,[1]; 2 h p.i.,0.035 ± 0.007 %ID/g
same,Blood uptake,"[1]; 2 h p.i., n=4 rats",0.020 ± 0.002 %ID/g
same,accumulation in the cortex (autoradiogram),[2],moderate accumulation
same,accumulation in the striatum (autoradiogram),[2],high accumulation

# Reference: article PMC2765529 (Journal of medicinal chemistry, 2009)
